ChEMBL document CHEMBL1122774, “Tri- and tetrapeptide analogues of kinins as potential renal vasodilators” (J Med Chem, 1984)
Square brackets hold non-standard residues; d marks the D form. Peptide text beside a SMILES is read from it. * marks the point of attachment. ξ: configuration not given here. Butanoyl(4-(4-HOPh)) = O=C(CCCc1ccc(O)cc1)*; ξαMeY = CC(N)(Cc1ccc(O)cc1)C(=O)O; pNA = O=[N+]([O-])c1ccc(N*)cc1; ξαMeF = CC(N)(Cc1ccccc1)C(=O)O; Bz = O=C(c1ccccc1)*

Assays:
[1] = test system: Canis familiaris; test: In vivo percent change in canine renal blood flow (RBF) at 30 ug/Kg/min.; type: functional, Canis lupus familiaris, Kidney
Procedure, shortened: (§1)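 Primary screen in anesthetized dogs (7-17 kg). Drug infused separately at 3, 30 and 300 µg/(kg min), each infusion lasting 5 min, at about 15-min intervals. Read-outs are renal blood flow, mean arterial blood pressure, heart rate, and RVR (MABP / mean RBF), as percent change. Significance thresholds are defined per number of dogs; n = 1-3 dogs.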

[2] = test system: Canis familiaris; test: In vivo percent change in canine renal blood flow (RBF) at 3 ug/Kg/min.; type: functional, Canis lupus familiaris, Kidney; procedure, shortened: as §1
[3] = test system: Canis familiaris; test: In vivo percent change in canine renal vascular resistance (RVR) at 300 ug/Kg/min.; type: functional, Canis lupus familiaris; procedure, shortened: as §1
[4] = test system: Canis familiaris; test: In vivo percent change in canine renal vascular resistance (RVR) at 3 ug/Kg/min.; type: functional, Canis lupus familiaris; procedure, shortened: as §1
[5] = test system: Canis familiaris; test: In vivo percent change in canine renal blood flow (RBF) at 300 ug/Kg/min.; type: functional, Canis lupus familiaris, Kidney; procedure, shortened: as §1
[6] = test system: Canis familiaris; test: In vivo percent change in canine renal vascular resistance (RVR) at 30 ug/Kg/min.; type: functional, Canis lupus familiaris; procedure, shortened: as §1
[7] = test system: Canis familiaris; test: In vivo percent change in canine heart rate at 30 ug/Kg/min.; type: functional, Canis lupus familiaris; procedure, shortened: as §1
[8] = test system: Canis familiaris; test: In vivo percent change in canine mean arterial blood pressure (MABP) at 300 ug/Kg/min.; type: functional, Canis lupus familiaris; procedure, shortened: as §1
[9] = test system: Canis familiaris; test: In vivo percent change in canine mean arterial blood pressure (MABP) at 30 ug/Kg/min.; type: functional, Canis lupus familiaris; procedure, shortened: as §1
[10] = test system: Canis familiaris; test: In vivo percent change in canine heart rate at 3 ug/Kg/min.; type: functional, Canis lupus familiaris; procedure, shortened: as §1
[11] = test system: Canis familiaris; test: In vivo percent change in canine heart rate at 300 ug/Kg/min.; type: functional, Canis lupus familiaris; procedure, shortened: as §1
[12] = test system: Canis familiaris; test: In vivo percent change in canine mean arterial blood pressure (MABP) at 3 ug/Kg/min.; type: functional, Canis lupus familiaris; procedure, shortened: as §1
[13] = Average max percent decrease in RVR (renal vascular resistance) was determined.
Procedure, shortened: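 Secondary protocol in anesthetized dogs. Drug given as iv infusion at progressively increasing rates, each dose level for 5 min. The maximum effect is taken as the largest percent decrease in renal vascular resistance (RVR) reached with the compound. RVR is calculated as mean arterial blood pressure / mean renal blood flow.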

[14] = test system: Canis familiaris; test: Renal vasodilator activity in anesthetized dogs and percent change in renal vascular resistance (RVR) was determined at 30 ug/Kg/min; type: functional, Canis lupus familiaris; procedure, shortened: as §1
[15] = test system: Canis familiaris; test: Renal vasodilator activity in anesthetized dogs and percent change in mean arterial blood pressure (MABP) was determined at 3 ug/kg min; type: functional, Canis lupus familiaris; procedure, shortened: as §1
[16] = Ratio of ED30 of iliac vascular resistant (IVR) to the ED15 of RVR (renal vascular resistance); type: functional
Procedure, shortened: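 Anesthetized dogs in the secondary cumulative-infusion protocol, each dose level 5 min. Selectivity ratio is the dose giving a 30% change in iliac vascular resistance divided by the RVR ED15, the cumulative dose decreasing renal vascular resistance by 15%.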

[17] = test system: Canis familiaris; test: Renal vasodilator activity in anesthetized dogs and percent change in renal blood flow (RBF) was determined at 300 ug/kg min; type: functional, Canis lupus familiaris, Kidney; procedure, shortened: as §1
[18] = test system: Canis familiaris; test: Renal vasodilator activity in anesthetized dogs and percent change in renal vascular resistance (RVR) was determined at 30 ug/kg min; type: functional, Canis lupus familiaris; procedure, shortened: as §1
[19] = test system: Canis familiaris; test: Compound was evaluated for renal vasodilator activity and represented as ED15 (intravenous administration); type: functional; conditions: Canis lupus familiaris
Procedure, shortened: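 Secondary protocol in anesthetized dogs with iv infusion at progressively increasing rates, each level infused 5 min. Potency is the cumulative dose (µg/kg) that lowered renal vascular resistance (MABP / mean RBF) by 15%. Minimum change needed for significance (p = 0.95) is 16% for RVR.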

[20] = test system: Canis familiaris; test: Renal vasodilator activity in anesthetized dogs and percent change in renal blood flow (RBF) was determined at 3 ug/kg min; type: functional, Canis lupus familiaris, Kidney; procedure, shortened: as §1
[21] = test system: Canis familiaris; test: Renal vasodilator activity in anesthetized dogs and percent change in heart rate (HR) was determined at 30 ug/kg min; type: functional, Canis lupus familiaris; procedure, shortened: as §1
[22] = test system: Canis familiaris; test: Renal vasodilator activity in anesthetized dogs and percent change in heart rate (HR) was determined at 3 ug/kg min; type: functional, Canis lupus familiaris; procedure, shortened: as §1
[23] = test system: Canis familiaris; test: Renal vasodilator activity in anesthetized dogs and percent change in heart rate (HR) was determined at 300 ug/kg min; type: functional, Canis lupus familiaris; procedure, shortened: as §1
[24] = test system: Canis familiaris; test: Renal vasodilator activity in anesthetized dogs and percent change in renal blood flow (RBF) was determined at 30 ug/kg min; type: functional, Canis lupus familiaris, Kidney; procedure, shortened: as §1
[25] = test system: Canis familiaris; test: Renal vasodilator activity in anesthetized dogs and percent change in renal vascular resistance (RVR) was determined at 300 ug/kg min; type: functional, Canis lupus familiaris; procedure, shortened: as §1
[26] = test system: Canis familiaris; test: Renal vasodilator activity in anesthetized dogs and percent change in mean arterial blood pressure (MABP) was determined at 30 ug/kg min; type: functional, Canis lupus familiaris; procedure, shortened: as §1
[27] = test system: Canis familiaris; test: Renal vasodilator activity in anesthetized dogs and percent change in renal vascular resistance (RVR) was determined at 3 ug/kg min; type: functional, Canis lupus familiaris; procedure, shortened: as §1
[28] = test system: Canis familiaris; test: Renal vasodilator activity in anesthetized dogs and percent change in mean arterial blood pressure (MABP) was determined at 300 ug/kg min; type: functional, Canis lupus familiaris; procedure, shortened: as §1
[29] = test system: Canis familiaris; test: In vivo percent change in renal blood flow at 30 ug/Kg/min.; type: functional, Canis lupus familiaris, Kidney; procedure, shortened: as §1

Row | Decrease [13] [%] | Compound | Change [1] [%] | Change [2] [%] | Change [3] [%] | Change [4] [%] | Change [5] [%] | Change [6] [%] | Change [7] [%] | Change [8] [%] | Change [9] [%] | Change [10] [%] | Change [11] [%] | Change [12] [%] | Change [14] [%] | other results
1 | – | N=C(N)NCCC[C@H](NC[C@H](Cc1ccccc1)NC(=O)[C@@H]1CCCN1)C(=O)O | 3 | 0 | -2 | 0 | 0 | -3 | 0 | -2 | 0 | -3 | 0 | 0 | – | –
2 | 67 | H-RPPGFSPFR-OH [BRADYKININ] | – | – | – | – | – | – | – | – | – | – | – | – | – | –
3 | – | O=C(NCC(=O)N1CCC[C@H]1C(=O)O)[C@H](Cc1ccccc1)NC(=O)[C@@H]1CCCN1C(=O)CCCc1ccc(O)cc1 ({Butanoyl(4-(4-HOPh))}-PFGP-OH) | -43 | 2.5 | -8.5 | -4.5 | 7 | – | -1.5 | -1.5 | -1 | -2.5 | 1.5 | -2 | 74.5 | –
4 | 20 | N=C(N)NCCC[C@H](NC(=O)[C@H](Cc1ccccc1)NC(=O)[C@@H]1CCCN1C(=O)c1ccccc1)C(=O)Nc1ccc([N+](=O)[O-])cc1 (Bz-Pro-Phe-Arg-pNA) | – | – | – | – | – | – | – | – | – | – | – | – | – | Change [15]: 1.2%; Ratio [16]: > 20; Change [17]: 27%; Change [18]: -3%; ED15 [19]: 0.297 mg/kg; Change [20]: 1.9%; Change [21]: -3%; Change [22]: 0%; Change [23]: -10%; Change [24]: 4.8%; Change [25]: -38.7%; Change [26]: 1.5%; Change [27]: 0%; Change [28]: -26.6%
5 | – | CC(Cc1ccccc1)(NC(=O)[C@@H]1CCCN1C(=O)c1ccccc1)C(=O)N1CCC[C@H]1C(=O)O (stereo not given in full) (Bz-Pro-[ξαMeF]-Pro-OH) | – | 4 | -4 | -4 | 0 | -5 | -6 | -4 | -5 | 3 | 0 | 0 | – | Change [29]: 0%
6 | 21 | H-FSPFR-OH | – | – | – | – | – | – | – | – | – | – | – | – | – | –
7 | – | Cl.NCCCNC(=O)[C@H](Cc1ccccc1)NC(=O)[C@@H]1CCCN1C(=O)CCCc1ccccc1 | 5 | 0 | -8.9 | 0 | 6.5 | – | 0 | -2.7 | 0 | 0 | -5.3 | 0 | -3.8 | –
8 | 13 | CC(Cc1ccc(O)cc1)(NC(=O)[C@@H]1CCCN1C(=O)CCCc1ccc(O)cc1)C(=O)NCC(=O)N1CCC[C@H]1C(=O)O (stereo not given in full) ({Butanoyl(4-(4-HOPh))}-P[ξαMeY]GP-OH) | – | 4 | -5.9 | -6 | 9 | – | 0 | 3 | 1 | -7 | -1.5 | -2 | -0.5 | Change [29]: 0.5%
9 | – | Cl.Cl.NCCCNC(=O)[C@H](Cc1ccccc1)NC(=O)[C@@H]1CCCN1 | 5 | 3.5 | -9 | -3 | 6.5 | -5 | -1 | -3.5 | 0 | -1.5 | -1 | -0.5 | – | –
